# Experimental data as given in ChEMBL document CHEMBL4004856, “Synthesis of new heterocyclic compounds based on pyrazolopyridine scaffold and evaluation of their neuroprotective potential in MPP+-induced neurodegeneration” (Eur J Med Chem, 2017).
# Activity calls are given as the source filed them. No cut-off for these calls is given here.
# Columns and labels:
# SH-SY5Y [1] = test: Neuroprotective activity against MPP+-induced toxicity in human SH-SY5Y cells assessed as increase in cell viability at 10 to 20 uM preincubated for 1 hr followed by MPP+ addition measured up to 24 hrs by MTT assay relative to control; type: functional
# Outline: (§1)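 SH-SY5Y cells seeded 2x10³/well and left to adhere 24 h. Compounds (5–20 μM, DMSO) were added 1 h before 2 mM MPP⁺ for 24 h at 37°C, 5% CO2. Viability was read by MTT (0.5 mg/ml final, 3 h), DMSO solubilisation and absorbance at 570/630 nm, expressed as % of vehicle control. Mean ± SD, n = 5.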
# SH-SY5Y [2] = test: Neuroprotective activity against MPP+-induced toxicity in human SH-SY5Y cells assessed as increase in cell viability preincubated for 1 hr followed by MPP+ addition measured up to 24 hrs by MTT assay; type: functional, cell-based; outline: as §1
# SH-SY5Y [3] = test: Cytotoxicity against human SH-SY5Y cells assessed as reduction in cell viability up to 20 uM up to 24 hrs by MTT assay; type: cell-based
# Outline: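 SH-SY5Y cells in DMEM with 10% FBS and penicillin/streptomycin at 37°C, 5% CO2, seeded 2x10³ cells/well and left to adhere 24 h. Compounds (5, 10, 20 μM, in DMSO) were added for 3, 6 and 24 h. MTT was then added (0.5 mg/ml final) for 3 h, and formazan was dissolved in DMSO and read at 570/630 nm. Values are relative to vehicle control.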
# SH-SY5Y [4] = test: Neuroprotective activity against MPP+-induced toxicity in human SH-SY5Y cells assessed as increase in cell viability at 5 uM preincubated for 1 hr followed by MPP+ addition measured up to 24 hrs by MTT assay relative to control; type: functional; outline: as §1
# SH-SY5Y [5] = test: Neuroprotective activity against MPP+-induced toxicity in human SH-SY5Y cells assessed as increase in Bcl2 protein expression level at 1 uM preincubated for 1 hr followed by MPP+ addition measured up to 12 hrs by Western blot method
# SH-SY5Y [6] = test: Neuroprotective activity against MPP+-induced toxicity in human SH-SY5Y cells assessed as ratio of Bcl2 to beta-actin protein expression level at 5 uM preincubated for 1 hr followed by MPP+ addition measured up to 12 hrs by Western blot method (reference value: 2.84 +/- 0.02); type: functional
# Outline: (§2)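 SH-SY5Y cells seeded 5x10⁵/well and left to adhere 24 h. Compounds (1 or 5 μM) were added 1 h before 2 mM MPP⁺ for 12 h. Lysates in RIPA-type buffer; 10 μg protein run on 10% SDS gels and blotted to PVDF. Blots were probed with rabbit anti-bax, Bcl-2, Bcl-xl or caspase-3 (cleaved p17/p19) antibodies and detected by chemiluminescence. Densitometry was normalised to β-actin. Mean ± SD, n = 3.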
# SH-SY5Y [7] = test: Neuroprotective activity against MPP+-induced toxicity in human SH-SY5Y cells assessed as increase in Bcl-xl protein level at 1 uM preincubated for 1 hr followed by MPP+ addition measured up to 12 hrs by Western blot method; type: functional, cell-based; outline: as §2
# SH-SY5Y [8] = test: Neuroprotective activity against MPP+-induced toxicity in human SH-SY5Y cells assessed as ratio of Bax to beta-actin protein expression level at 1 uM preincubated for 1 hr followed by MPP+ addition measured up to 12 hrs by Western blot method (reference value: 1.26); type: functional; outline: as §2
# SH-SY5Y [9] = test: Neuroprotective activity against MPP+-induced toxicity in human SH-SY5Y cells assessed as increase in Bcl-xl protein level by measuring ratio of Bcl-xl to beta actin level at 5 uM preincubated for 1 hr followed by MPP+ addition measured up to 12 hrs by Western blot method (reference value: 0.27 +/- 0.001); type: functional; outline: as §2
# SH-SY5Y [10] = test: Neuroprotective activity against MPP+-induced toxicity in human SH-SY5Y cells assessed as decrease in caspase-3 activation at 1 uM preincubated for 1 hr followed by MPP+ addition measured up to 12 hrs by Western blot method; type: functional, cell-based; outline: as §2
# SH-SY5Y [11] = test: Neuroprotective activity against MPP+-induced toxicity in human SH-SY5Y cells assessed as ratio of Bax to beta-actin protein expression level at 5 uM preincubated for 1 hr followed by MPP+ addition measured up to 12 hrs by Western blot method (reference value: 1.26); type: functional; outline: as §2
# SH-SY5Y [12] = test: Neuroprotective activity against MPP+-induced toxicity in human SH-SY5Y cells assessed as decrease in caspase-3 activation at 5 uM preincubated for 1 hr followed by MPP+ addition measured up to 12 hrs by Western blot method; type: functional, cell-based; outline: as §2
# SH-SY5Y [13] = test: Neuroprotective activity against MPP+-induced toxicity in human SH-SY5Y cells assessed as decrease in Bax protein expression level preincubated for 1 hr followed by MPP+ addition measured up to 12 hrs by Western blot method; type: functional, cell-based; outline: as §2
# SH-SY5Y [14] = test: Neuroprotective activity against MPP+-induced toxicity in human SH-SY5Y cells assessed as increase in Bcl2 protein expression level preincubated for 1 hr followed by MPP+ addition measured up to 12 hrs by Western blot method
# SH-SY5Y [15] = test: Neuroprotective activity against MPP+-induced toxicity in human SH-SY5Y cells assessed as increase in cell viability at 5 to 10 uM preincubated for 1 hr followed by MPP+ addition measured up to 24 hrs by MTT assay relative to control; type: functional; outline: as §1
# SH-SY5Y [16] = test: Neuroprotective activity against MPP+-induced toxicity in human SH-SY5Y cells assessed as increase in cell viability at 20 uM preincubated for 1 hr followed by MPP+ addition measured up to 24 hrs by MTT assay relative to control; type: functional; outline: as §1
Structure (SMILES),Activity (SH-SY5Y [1]),Activity (SH-SY5Y [2]),Activity (SH-SY5Y [3]),Activity (SH-SY5Y [4]),Activity (SH-SY5Y [5]),Ratio (SH-SY5Y [6]),Activity (SH-SY5Y [7]),Ratio (SH-SY5Y [8]),Ratio (SH-SY5Y [9]),Activity (SH-SY5Y [10]),Ratio (SH-SY5Y [11]),Activity (SH-SY5Y [12]),Activity (SH-SY5Y [13]),Activity (SH-SY5Y [14]),Activity (SH-SY5Y [15]),Activity (SH-SY5Y [16])
Cc1nc2c(c(C)nn2-c2ccccc2)c(C)c1Br,10 - 20%,Dose-dependent effect,Non-Toxic,20 - 30%,,,,,,,,,,,,
Cc1nc2c(c(C)nn2-c2ccccc2)c(C)c1-c1ccc(C(F)(F)F)cc1,10 - 20%,Dose-dependent effect,Non-Toxic,20 - 30%,inactive,0.85,Active,0.85,0.28,Active,0.49 - 1.03,inactive,Dose-dependent effect,Dose-dependent effect,,
Cc1ccccc1-c1c(C)nc2c(c(C)nn2-c2ccccc2)c1C,10 - 20%,Dose-dependent effect,Non-Toxic,20 - 30%,,,,,,,,,,,,
Cc1cccc(-c2c(C)nc3c(c(C)nn3-c3ccccc3)c2C)c1,10 - 20%,Dose-dependent effect,Non-Toxic,20 - 30%,,,,,,,,,,,,
Cc1nc2c(c(C)nn2-c2ccccc2)c(C)c1-c1ccc(C=O)cc1,10 - 20%,Dose-dependent effect,Non-Toxic,20 - 30%,inactive,2.63,Active,0.86,,Active,0.49 - 1.03,Active,Dose-dependent effect,Dose-dependent effect,,
Cc1nc2c(c(C)nn2-c2ccccc2)c(C)c1-c1ccc(Cl)cc1,,Dose-dependent effect,Non-Toxic,,inactive,0.39,Active,0.78,,Active,0.49 - 1.03,,Dose-dependent effect,Dose-dependent effect,20 - 30%,10 - 20%
Cc1ccc(-c2c(C)nc3c(c(C)nn3-c3ccccc3)c2C)cc1,10 - 20%,Dose-dependent effect,Non-Toxic,20 - 30%,inactive,3.62,Active,1.11,,Active,0.49 - 1.03,Active,Dose-dependent effect,Dose-dependent effect,,
Cc1nc2c(c(C)nn2-c2ccccc2)c(C)c1-c1cccc(C#N)c1,10 - 20%,Dose-dependent effect,Non-Toxic,20 - 30%,,,,,,,,,,,,
COc1ccc(-c2c(C)nc3c(c(C)nn3-c3ccccc3)c2C)cc1,10 - 20%,Dose-dependent effect,Non-Toxic,20 - 30%,,,,,,,,,,,,
Cc1nc2c(c(C)nn2-c2ccccc2)c(C)c1-c1cccs1,10 - 20%,Dose-dependent effect,Non-Toxic,20 - 30%,inactive,4.33,Active,0.76,,Active,0.49 - 1.03,,Dose-dependent effect,Dose-dependent effect,,
Cc1nc2c(c(C)nn2-c2ccccc2)c(C)c1-c1ccc([N+](=O)[O-])cc1,10 - 20%,Dose-dependent effect,Non-Toxic,20 - 30%,inactive,3.22,Active,0.75,,Active,0.49 - 1.03,inactive,Dose-dependent effect,Dose-dependent effect,,
CCOC(=O)c1ccc(-c2c(C)nc3c(c(C)nn3-c3ccccc3)c2C)cc1,10 - 20%,Dose-dependent effect,Non-Toxic,20 - 30%,,,,,,,,,,,,
Cc1nc2c(c(C)nn2-c2ccccc2)c(C)c1-c1ccc(N(C)C)cc1,10 - 20%,Dose-dependent effect,Non-Toxic,20 - 30%,,,,,,,,,,,,
Cc1nc2c(c(C)nn2-c2ccccc2)c(C)c1-c1ccccc1,10 - 20%,Dose-dependent effect,Non-Toxic,20 - 30%,,,,,,,,,,,,
Cc1nc2c(c(C)nn2-c2ccccc2)c(C)c1-c1ccc(F)nc1,,Dose-dependent effect,Non-Toxic,,,,,,,,,,,,20 - 30%,10 - 20%
